The target in the assay is T1, Menin (Homo sapiens) (UniProt O00255).
T1 sequence (whole entry): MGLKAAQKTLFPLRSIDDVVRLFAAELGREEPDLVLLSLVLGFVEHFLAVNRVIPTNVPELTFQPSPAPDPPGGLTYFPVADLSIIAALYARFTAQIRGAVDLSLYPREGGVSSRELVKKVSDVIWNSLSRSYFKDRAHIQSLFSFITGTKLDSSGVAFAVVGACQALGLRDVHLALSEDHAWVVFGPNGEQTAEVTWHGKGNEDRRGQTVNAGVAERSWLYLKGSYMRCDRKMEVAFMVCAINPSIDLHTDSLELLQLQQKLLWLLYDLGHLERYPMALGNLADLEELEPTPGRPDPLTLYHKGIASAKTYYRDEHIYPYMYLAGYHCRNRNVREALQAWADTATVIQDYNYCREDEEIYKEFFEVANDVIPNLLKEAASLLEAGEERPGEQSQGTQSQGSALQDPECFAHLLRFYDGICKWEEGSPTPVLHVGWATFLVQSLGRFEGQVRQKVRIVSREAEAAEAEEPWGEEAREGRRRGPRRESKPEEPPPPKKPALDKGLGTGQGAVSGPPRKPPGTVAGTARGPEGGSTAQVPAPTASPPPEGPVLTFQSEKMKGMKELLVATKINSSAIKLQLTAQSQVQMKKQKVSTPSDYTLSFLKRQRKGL
The assay can be described thus: Inhibition of FITC-labelled MLL1 binding to menin (unknown origin) at 20 uM after 120 mins by fluorescence polarization method relative to control. The gist of the method: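 Menin–MLL1 protein–protein interaction inhibition assay with fluorescence polarization read-out on a plate reader. MI-2-2 served as the positive control.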

Broadly, the inhibition is the relative decrease from the control value, in per cent. Low readings indicate a response near the control, high ones a response far below the control. For `CC(=O)NC(C)(C)[C@H]1C(=O)C2=CC(C)(C)NC(C)=C2C(=O)[C@@H]1C=C(C)C`, the inhibition was less than 50%. `CC1(C)CC(C2OC2(C)C)=CC(=O)N1` (stereo not drawn): the inhibition is less than 50%.

Consider `CC1=CC(C)(C)NC1=O`, for which the inhibition is less than 50%. `CC(=O)NC(C)(C)[C@H]1C(=O)C2=CC(C)(C)NC(C)=C2C(=O)[C@@H]1C` yielded an inhibition of less than 50%. In turn, `CC(=O)NC(C)(C)CC1=C[C@@]2(C)C(=O)C(C)(C)NC(C)=C2C1=O` gave an inhibition of less than 50%.

Compound `CC1=C2C(=O)C3=CC(C)(C)N=C4CC(C)(C)C[C@@]2(CC(C)(C)N1)[C@]34O` had an inhibition of less than 50%. Under `CC1=C2C3=C(C)C(=O)C(C)(C)N=C3C[C@@]2(C)CC(C)(C)N1` stands less than 50%.

With `CC1(C)CC2=NC(C)(C)C(=O)C(C(C)(C)O)=C2N1`, the inhibition is less than 50%. Then `CC1(C)CC2=NC(C)(C)C3=NC(C)(C)CC3(O)C2=N1` (stereo not drawn), with less than 50%; and `CC1=C2NC(C)(C)CC2=NC(C)(C)C1=O`, with less than 50%; and `CC1=CC(=O)NC(C)(C)C1`, with less than 50%. `CC(=O)NC(C)(C)C1C=C2CC(C)(C)NC(C)=C2C(=O)C1C` (stereo not drawn): the inhibition is less than 50%. In turn, `CC(=O)NC(C)(C)C[C@@]1(O)C(=O)C2=C(C)NC(C)(C)C(=O)C2(C)[C@H]1O` (stereo partly drawn) returned an inhibition of less than 50%.

(Values after ChEMBL document CHEMBL4145581, “Piperidine Alkaloids with Diverse Skeletons from Anacyclus pyrethrum” (J Nat Prod, 2018).)
